Source: PubChem BioAssay (Johns Hopkins Ion Channel Center)
TRPC4 PAM: TRPC4 (mouse) allosteric potentiation; Q9QUQ5; HEK293 TRPC4beta/mu-opioid, DAMGO EC20, Fluo-4 Ca2+ flux; active compounds read high; B-score at 10 µM; 0.42% of 310,000 active; AID 2227;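 active means B-score of calcium response area above 5 SD of library B-scores, with initial fluorescence ratio within 5 SD of library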
TRPC6 act: activators of mouse TRPC6 channel; Q61143; HEK293-TRPC6 membrane potential dye fluorescence; active compounds read high; B-score at 10 µM; 0.13% of 310,000 active; AID 2550;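 active means B-score of the integrated fluorescence ratio above library mean plus 3 SD, and starting fluorescence ratio within library mean plus 5 SD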;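 further: higher score means more depolarization so channel activation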
Target sequence (Q61143 whole entry, looked up): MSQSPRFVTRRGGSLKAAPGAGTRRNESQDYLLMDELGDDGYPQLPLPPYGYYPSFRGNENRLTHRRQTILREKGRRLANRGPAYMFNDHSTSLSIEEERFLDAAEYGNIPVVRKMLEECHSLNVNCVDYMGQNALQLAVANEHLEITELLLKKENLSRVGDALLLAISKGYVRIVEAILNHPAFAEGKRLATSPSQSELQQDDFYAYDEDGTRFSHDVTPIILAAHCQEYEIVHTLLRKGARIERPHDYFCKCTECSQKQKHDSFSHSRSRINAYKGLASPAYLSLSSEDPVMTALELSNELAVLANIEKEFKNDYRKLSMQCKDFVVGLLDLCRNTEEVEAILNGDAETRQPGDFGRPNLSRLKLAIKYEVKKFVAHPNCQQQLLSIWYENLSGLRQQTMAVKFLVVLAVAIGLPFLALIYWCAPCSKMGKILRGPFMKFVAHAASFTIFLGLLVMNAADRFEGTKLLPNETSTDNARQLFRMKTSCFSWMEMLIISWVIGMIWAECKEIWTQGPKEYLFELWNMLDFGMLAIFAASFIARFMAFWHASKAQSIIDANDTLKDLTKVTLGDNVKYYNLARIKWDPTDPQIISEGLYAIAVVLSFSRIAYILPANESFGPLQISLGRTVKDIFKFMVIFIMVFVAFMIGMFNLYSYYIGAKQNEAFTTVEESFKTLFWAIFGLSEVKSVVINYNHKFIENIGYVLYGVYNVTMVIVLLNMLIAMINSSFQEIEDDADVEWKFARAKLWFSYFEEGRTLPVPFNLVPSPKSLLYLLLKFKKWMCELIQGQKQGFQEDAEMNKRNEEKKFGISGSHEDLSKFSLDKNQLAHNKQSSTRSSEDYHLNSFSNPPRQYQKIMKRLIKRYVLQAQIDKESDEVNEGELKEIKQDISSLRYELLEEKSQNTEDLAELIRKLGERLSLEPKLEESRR
TRPC4 inh: blocks the mouse TRPC4 cation channel; 0.39% of 300,000 active; B-score at 10 µM; HEK293 TRPC4beta/mu-opioid, DAMGO-evoked Fluo4 calcium flux; active compounds read low; Q9QUQ5;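 active means B-score over 3 SD under the library average, no early fluorescence shift, positive overall ratio signal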
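Assay system: HEK293 cells with stable TRPC4beta plus mu-opioid receptor expression. Dosing: single dose. Measured by: Fluo4 Ca2+ flux fluorescence. Also added: DAMGO in two steps, submaximal then maximal. Read-out: B score from integrated Fluo4 fluorescence ratio.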
Kir21 inh: Kir2.1 (mouse) channel inhibition. P35561. HEK293-Kir2.1, FluxOR thallium flux fluorescence; active compounds read low. B-score at 10 µM. 0.85% of 310,000 active. AID 1672;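 active means fluorescence ratio B-score at or below minus 3 SD of library scores, with starting-brightness B-score within 2 SD, cut at about -4.2 in these data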;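 further: channel flux triggered by added potassium and thallium sulfate stimulus; B-score of peak minus minimum fluorescence over baseline after thallium stimulus; more negative B-score means stronger Kir2.1 block with less thallium influx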
TRPC6 inhibitor: inhibitors of mouse TRPC6 channel. Q61143. HEK293-TRPC6, membrane potential dye, ACh-evoked depolarization; active compounds read low. B-score at 10 µM. 1.1% of 310,000 active. AID 2553;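 active means B-score under library mean minus 3 SD, initial fluorescence not abnormally high, positive integrated signal ratio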;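 further: B-score derived from integrated fluorescence ratio over the kinetic read; more negative B-score means stronger inhibition of depolarization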
TRPC4 agonist: TRPC4 (mouse) channel activation | B-score at 10 µM | Q9QUQ5 | HEK293 TRPC4beta/mu-opioid, Fluo4 calcium fluorescence; active compounds read high | 0.49% of 310,000 active;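 active means B-score above 5 SD of library B-scores, and initial fluorescence ratio not above library mean plus 5 SD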;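 further: positive B-score marks a calcium rise read as TRPC4 activation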
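Assay system: HEK293 cells stably co-expressing mouse TRPC4beta and mu-opioid receptor / Timing: Fluo4 dye loading 45 min at room temperature, 110 s recording / Signal: Fluo4 calcium-sensitive dye fluorescence, kinetic, 1 Hz baseline / Read-out: integrated baseline-normalised fluorescence ratio, converted to per-well B score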
A number is an active result; – = inactive. Hits are enriched below; roughly 3% of the tested compounds scored in any of these assays.

SMILES	TRPC4 PAM	TRPC6 act	TRPC4 inh	Kir21 inh	TRPC6 inhibitor	TRPC4 agonist
Cc1ccc(C(CCN(Cc2ccccc2)C(=O)c2ccco2)c2ccco2)cc1 (stereo unspecified)	–	–	–	–	–	–
Cc1ccc(Oc2ncc(CN3CCOCC3)s2)cc1	–	–	–	–	–	–
CC1CCCN(S(=O)(=O)c2ccc(NC(=O)C3CCN(C(=O)c4ccco4)CC3)cc2)C1 (stereo unspecified)	–	–	–	–	–	60
Cc1ccc(C)c(-c2ccc(=O)n(Cc3ccc(F)cc3Cl)n2)c1	13	–	–	–	–	–
CCOC(=O)C1(CC2CCCCO2)CCN(Cc2cc(F)ccc2-n2cccn2)CC1 (stereo unspecified)	–	–	–	–	–	91
Cc1ccc(S(=O)(=O)N(CC2CO2)c2cccc([N+](=O)[O-])c2)cc1 (stereo unspecified)	–	–	–	-4.9	–	–
CSCCC(NS(=O)(=O)c1ccc2c(c1)oc(=O)n2C)C(=O)NC1CCCCC1 (stereo unspecified)	–	–	–	–	–	–
O=C(N/N=C/c1cn(-c2cccs2)nc1-c1ccccc1)c1ccccc1O	–	–	–	–	–	–
CCCC1C(=O)Nc2ccccc2N1C(=O)c1ccc(C(C)(C)C)cc1 (stereo unspecified)	16	–	–	–	–	–
O=C(Nc1ccnc(-c2ccncc2)n1)C1CC1	–	–	–	–	–	–
O=C(Nc1cccc(S(=O)(=O)N2CCCCCC2)c1)C1CCN(C(=O)c2ccc(F)cc2)CC1	–	–	–	–	–	–
CCOC(=O)CC(=O)CSc1ccc2nnc(-c3ccc(F)cc3)n2n1	–	–	–	–	–	–
Cc1ccc(C2(C)NC(=O)N(CC(=O)Nc3ccccc3C(=O)NC3CCCC3)C2=O)cc1 (stereo unspecified)	–	–	–	–	–	–
CCc1cc2c(=O)c(-c3ccc4c(c3)OCCO4)c(C)oc2cc1OS(C)(=O)=O	–	–	–	–	–	–
Cc1ccc(C(=O)N/C(=C\c2ccco2)C(=O)N2CCOCC2)cc1C	–	–	–	–	–	–
O=C(NC1CCCN(Cc2ccc(Cl)cc2)C1)c1c(F)cccc1F (stereo unspecified)	–	–	–	–	–	–
CCOC(=O)C(C)Sc1nc2c(c(=O)[nH]c(=O)n2C)n1Cc1ccc(Cl)cc1 (stereo unspecified)	–	–	-6	–	–	–
Cc1ccc(C2=NN(CC(=O)O)C(=O)CC2)cc1	–	–	–	–	–	–
Cn1c(=N)n(CC(=O)c2ccc(Br)cc2)c2ccccc21	–	–	–	–	–	–
